# Compound activity deposited in PubChem by several laboratories.
# A selection: hits, their analogues and other compounds. The true share with any hit is near 1.6%.
# SR-BI DiI-HDL act = activators of SR-BI mediated DiI-HDL uptake, primary screen, ldlA[mSR-BI] CHO cells, DiI fluorescence; 3 h; 100 = double the neutral-control signal; activation, % at 12.5 µM; 0.096% of 320,000 active; AID 504775, 2011;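 active = mean replicate activation of at least 60% and every replicate at or above 60%; inconclusive = mean or all-replicate condition met, but not both; inactive = mean below 60% and not all replicates reaching 60%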;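 note: 0% = median plate neutral-control signal and 100% = twice that signal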
#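 Test system: SR-BI-overexpressing, LDLR-lacking CHO cells. Measured by: DiI fluorescence, bottom read. Medium: Ham's F12 with 0.5% BSA, HEPES 25 mM, pH 7.4. Timing: 3 h uptake period with compound, 37 °C.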
# Vif imaging = HIV Vif self-association inhibitors, primary screen, imaging, HEK293T, single point | HEK293T cells, Vif self-association by quenched fluorescence, 24 h | inhibition, % at 7.49 µM | 0.35% of 340,000 active | AID 602346, 2012; in the data active = inhibition above about 50%, passing the limit was not always enough; inconclusive = no clear call, values can overlap the other calls; inactive = below about 31%
# TAG inh = inhibitors of triacylglycerol accumulation, primary screen, cell-based, uHTS, fluorescence, H9c2; H9c2 cells, Nile Red lipid (TAG) fluorescence; cells loaded with 200 µM oleic acid; AID 651582, 2012; 0.66% of 230,000 active; inhibition, % at 12.5 µM;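 active = pattern-corrected inhibition of lipid staining of at least 50% with the nuclear-stain viability signal not falling by more than 50%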;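 note: 0% = DMSO wells and 100% = triacsin C control wells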
# SR-BI DiI inh = inhibitors of SR-BI mediated HDL lipid uptake, primary screen, ldlA[mSR-BI] cells, fluorescence, single point. inhibition, % at 12.5 µM. 0.96% of 320,000 active. ldlA[mSR-BI] CHO cells, DiI-HDL uptake fluorescence, 3 h;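 active = mean replicate inhibition of at least 70% and a set share of replicates each scoring 70 or more; inconclusive = meets just one of the two criteria; inactive = fails both criteria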;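 note: 0% = median of neutral control wells and 100% = median of positive control wells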
# Target sequence (Q61009 whole entry, looked up): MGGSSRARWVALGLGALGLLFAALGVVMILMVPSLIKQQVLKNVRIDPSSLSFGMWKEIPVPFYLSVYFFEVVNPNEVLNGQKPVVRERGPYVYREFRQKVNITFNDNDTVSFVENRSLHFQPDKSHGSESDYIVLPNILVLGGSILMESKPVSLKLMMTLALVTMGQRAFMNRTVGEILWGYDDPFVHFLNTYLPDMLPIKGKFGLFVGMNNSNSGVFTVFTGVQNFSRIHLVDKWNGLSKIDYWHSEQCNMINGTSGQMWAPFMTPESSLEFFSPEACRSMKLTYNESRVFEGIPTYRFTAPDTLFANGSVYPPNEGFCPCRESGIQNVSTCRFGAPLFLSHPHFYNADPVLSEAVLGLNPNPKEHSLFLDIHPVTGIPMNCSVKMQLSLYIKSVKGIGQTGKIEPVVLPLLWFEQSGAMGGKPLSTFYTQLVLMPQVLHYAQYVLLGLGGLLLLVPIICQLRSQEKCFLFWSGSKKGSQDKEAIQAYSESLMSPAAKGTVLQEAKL
# A1 inh = caspase 3/7 activation in MEF A1-2A-BIM cells, primary screen, A1 inhibitor project, cell-based, luminescence, HTS. Caspase-Glo 3/7 luminescence, 3 h; percent of clofoctol response, vehicle zero. caspase activation, % (concentration not given with the values). 0.066% of 330,000 active. AID 2462, 2010;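 active = over half of replicate activation scores above 10%, or exactly half above 10 with the replicate mean above 10; inconclusive = replicate mean below 10 yet half the replicates above 10; inactive = over half of replicates below 10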
# Numbers without * were called inactive; i = inactive; ? = inconclusive; · = no result given.
SMILES,SR-BI DiI-HDL act,Vif imaging,TAG inh,SR-BI DiI inh,A1 inh
Cc1cc2oc(=O)cc(-c3ccccc3)c2c(C)c1-c1ccc(CO)cc1,-75,-2,-3,75*,·
CCN(C(=O)CSc1nnc(NCc2ccccc2)s1)C1CCS(=O)(=O)C1 (configuration not stated),8,-17,1,-8,1
O=C(O)C1Nc2c(O)cc(Cl)c([N+](=O)[O-])c2C2C=CCC12 (configuration not stated),-83,·,27,83*,0
O=C(NCCc1ccco1)C(=O)NCC1OCCCN1S(=O)(=O)c1ccccc1 (configuration not stated),·,-8,·,-8,1
COC(=O)c1ccc(NC(=O)c2cccc(NC(=O)c3ccco3)c2)cc1,749*,-12,7,i,-2
CC(=O)c1ccc(-c2c(C)cc3oc(=O)cc(-c4ccccc4)c3c2C)cc1,-56,-4,7,56,·
Cc1ccc(-c2csc(N3CCN(c4cc5c(cc4Cl)nc(-c4ccncc4)n5CCN4CCCCC4)CC3)n2)cc1,-49,3,·,49,-2
Cc1cccc(C)c1OCC(=O)NCC1COc2ccccc2O1 (configuration not stated),11,4,21,-11,0
Cc1ccc(NC(=O)c2cc(NC(=O)c3ccco3)ccc2N2CCOCC2)cc1Cl,-74,-1,34,74*,1
Cc1cc(O)c2c(c1O)C(=O)[C@]13C(=C2O)C(=O)[C@@H]2[C@@H](O)[C@H]1[C@@H]1[C@H](O)[C@H]3C(=O)C3=C(O)c4c(O)cc(C)c(O)c4C(=O)[C@]312,-95,-19,·,95*,·
CCOC(=O)C1CCN(CCC(=O)Nc2ccc(C)c(C)c2)CC1,-4,1,-4,4,2
CCOc1ccc(C(=O)Nc2cccc(C(C)=O)c2)cc1[N+](=O)[O-],-66,·,12,66,0
O=C(NCc1cccc(F)c1)C1CCN(C(=O)c2sccc2-n2cccc2)CC1,-50,2,·,50,1
CC1=CC(C2CC(=O)N(c3ccc(C)cc3)C2=O)CC2C(=O)N(c3ccc(C)cc3)C(=O)C12 (configuration not stated),-2,-3,0,2,3
CCOC(=O)c1ncccc1NC(=O)CC(=O)Nc1cccnc1C(=O)OCC,·,-2,8,·,0
CCOc1c2ccc(C(=O)NC3CCCc4ccccc43)cc2nn1C (configuration not stated),-17,·,10,17,2
COc1ccc(OCC(=O)Nc2cc3c(cc2C(=O)O)OCCCO3)cc1,9,52*,·,-9,-1
O=C(Nc1ccc(Cl)cc1)Nc1ccc(N2CCCC2)c(S(=O)(=O)Nc2ccccc2Cl)c1,-102,-15,-12,102*,1
CC(C)Cn1c(N)c(C(=O)COC(=O)c2cc(S(=O)(=O)N3CCOCC3)ccc2Br)c(=O)n(C)c1=O,-59,15,4,59,-1
O=C(OCC(=O)N(CCc1ccccc1)Cc1ccccc1)c1cccc(S(=O)(=O)N2CCOCC2)c1,-60,7,-2,60,·
O=C(Nc1sc2c(c1C(=O)NCc1ccco1)CCCC2)c1ccc2c(c1)OCO2,-82,13,·,82*,-4
CCCCCN=C(N)N/N=C/c1c[nH]c2ccc(OC)cc12,-26,81*,124,26,0
CCc1nnc(NC(=O)CSc2nc(-c3ccccc3)cc(-c3ccc(F)cc3)c2C#N)s1,-44,-9,16,44,7.1*
CNc1cc(C)nc(-n2nc(C)cc2C)n1,-4,20,·,4,0
COc1ccc(C(=O)Nc2ccc(N3CCN(C(=O)c4cccs4)CC3)cc2)cc1Br,-72,-19,·,72*,0
SMILES,SR-BI DiI-HDL act,Vif imaging,TAG inh,SR-BI DiI inh,A1 inh
COc1ccc(CNC(=O)c2ccc(CNc3c(NC4CCCCC4)c(=O)c3=O)cc2)cc1,7,·,9,-7,0
Cc1cc(-c2nnc(SCC(=O)c3ccc(Cl)cc3)o2)no1,2,92*,11,-2,0
Nn1c(SCC(=O)NC2CCS(=O)(=O)C2)nc2scc(-c3ccccc3)c2c1=O (configuration not stated),13,-1,18,-13,0
O=C(Nc1ccc(F)c(Cl)c1)c1csc([C@H]2C[C@H](O)[C@@H](CO)O2)n1,·,54*,10,·,·
O=S1(=O)c2ccc(Br)cc2N2CCC[C@@H]2CN1Cc1ccccc1,-38,12,-21,38,·
CCC[C@H](CN[C@@H](CNC)[C@H](C)O)NCCc1ccc(OC)cc1,18,5,5,-18,-2
CC1CCCN(C(=O)COC(=O)c2ccc3[nH]c4c(c3c2)CCCC4)C1 (configuration not stated),-18,-10,19,18,-1
COc1cc2c(cc1NC(=O)/C=C/c1ccccc1)oc1ccccc12,-80,4,·,80*,0
CC1Cc2ccccc2N1C(=O)Cn1c(=O)oc2cc(S(=O)(=O)N3CCCCC3)ccc21 (configuration not stated),-80,6,4,80*,0
COc1ccc(-c2cc(C(F)F)n3ncc(C(=O)N4CCc5ccccc54)c3n2)cc1,-54,-4,·,54,0
Cc1ccc(-c2nc(Nc3cccc(O)c3)c3ccccc3n2)cc1,-69,8,·,69,1
O=c1[nH]nc(-c2n[nH]c(=O)o2)o1,0,-4,-6,0,·
CCOC(=O)c1csc(-c2csc(CCNC(=O)c3ccccc3)n2)n1,·,51*,10,·,·
CCOc1nc(Nc2ccc(OC)c(Cl)c2)nc(N2CCN(c3ccc(OC)cc3)CC2)n1,-79,0,·,79*,0
COC(=O)c1ccc(NC(=O)c2cc(-c3ccccn3)nc3ccccc23)cc1,-3,62*,-10,3,-1
COc1ccc(C(=O)Nc2ccc(NC(=O)c3ccccc3OC)nc2)cc1,-79,-25,·,79*,-1
O=C(/C=C/c1cccs1)NC(=S)NNC(=O)c1ccccc1O,-101,-14,-9,101*,0
COC(=O)c1ccc(C(=O)OC)c(NC(=O)COC(=O)C23CC4CC(CC(O)(C4)C2)C3)c1,-20,52*,2,20,0
COc1ccc(NC(=O)c2ccccc2NS(C)(=O)=O)cc1OC,10,-39,·,-10,0
CN1OC[C@@H]2CN(Cc3ccc(Cl)cc3)[C@H](c3cccc(Br)c3)C[C@@H]21,10,3,-9,-10,·
COc1ccccc1CNC(=O)C1CCN(C(=O)N(C)C)CC1,8,32,·,-8,0
COc1ccc([C@H]2CC(=O)C=C(c3cc4ccccc4s3)C2)cc1,-33,51*,·,33,0
Cc1cc(C)nc(Nc2ccc(C(=O)O)cc2)n1,-13,58*,·,13,-2
Cc1ccc(NC(=O)c2ccc([N+](=O)[O-])o2)cc1C,-34,9,73,34,0
Cc1nc(N2CCC(C)CC2)c2c(C)c(C(=O)Nc3ccc4c(c3)OCCO4)sc2n1,-69,0,·,69,0
CCOC(=O)CSc1nc(C2CC2)cc(-c2ccc(F)cc2)c1C#N,-72,-4,-115,72*,1
